Laboratory results as given in ChEMBL document CHEMBL1126111, “Potential antitumor agents. 21. Structure determination and antitumor activity of imidazo[2,1-b]thiazole guanylhydrazones” (1992).

Experiments:
Format in all cases: functional
Conditions in all cases: route intraperitoneal
Mus musculus [1] = experiment: Antitumor activity in mice bearing Ehrlich ascites tumor cells at 12.5 mg/kg ip
Method in brief: (§1)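 Female Swiss mice (average weight 21 ± 1 g), groups of eight, implanted with 10^6 Ehrlich ascites tumor cells from donor mice; single ip dose in DMSO given 24 h later, starting at 100 mg/kg, repeated at lower doses in new groups if active. Deaths followed for 60 days; % T/C = mean survival time treated vs vehicle controls (10 mice).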

Mus musculus [2] = experiment: Antitumor activity in mice bearing Ehrlich ascites tumor cells at 25 mg/kg ip; method in brief: as §1
Mus musculus [3] = experiment: Antitumor activity in mice bearing Ehrlich ascites tumor cells at 100 mg/kg ip; method in brief: as §1
Mus musculus [4] = experiment: Antitumor activity in mice bearing Ehrlich ascites tumor cells at 50 mg/kg ip; method in brief: as §1

Structure (SMILES) | T/C (Mus musculus [3]) | T/C (Mus musculus [4]) | also measured
Cl.N=C(N)N/N=C/c1c(-c2ccc(Cl)cc2)nc2sccn12 | – | – | T/C (Mus musculus [1]): 190%
Cc1ccc(-c2nc3sccn3c2/C=N/N=C(N)N)cc1.Cl | – | – | T/C (Mus musculus [2]): 110%
Cc1nc2sccn2c1/C=N/N=C(N)N.Cl | 100% | – | –
Cc1ccc(-c2nc3n(c2/C=N/N=C(N)N)CCS3)cc1.Cl | – | 100% | –
Cl.N=C(N)N/N=C/c1c(Cl)nc2sccn12 | – | 200% | –
Cl.N=C(N)N/N=C/c1c(-c2ccccc2)nc2sccn12 | – | 120% | –
Cc1nc2n(c1/C=N/N=C(N)N)CCS2.Cl | – | 100% | –
Cl.N=C(N)N/N=C/c1c(-c2ccccc2)nc2n1CCS2 | – | 100% | –
Cl.N=C(N)N/N=C/c1c(Cl)nc2n1CCS2 | 180% | – | –
O=c1[nH]cc(F)c(=O)[nH]1 [FLUOROURACIL] | 180% | – | –
